Results gathered from unrelated publications.
Melanocortin receptor 5: Melanocortin receptor 5 (Mus musculus, UniProt P41149)
rep main protease: Replicase polyprotein 1ab, main protease (rep, Severe acute respiratory syndrome-related coronavirus, UniProt P0C6X7)

C[C@@H]1NC(=O)[C@H](CCCN)NC(=O)[C@H](Cc2ccccc2)NC(=O)[C@H](Cc2ccccc2)NC(=O)[C@H](CCCNC(=N)N)NC(=O)[C@@H]2CCCN2C(=O)[C@H]2CCCN2C(=O)[C@H](Cc2ccccc2)NC1=O has an EC50 of over 100 µM (Melanocortin receptor 5; reporter gene; agonist).
For Clc1cccc(N2CCNCC2)c1Cl, the Ki was over 63.1 µM (Muscarinic acetylcholine receptor M4 (CHRM4, Homo sapiens, UniProt P08173); ligand displacement; radioligand; cell membranes).
For O=C(O)[C@H]1O[C@@H](Oc2cc3oc(-c4ccccc4)cc(=O)c3c(O)c2O)[C@H](O)[C@@H](O)[C@@H]1O, the IC50 was 101 µM (rep main protease; enzyme activity; inhibitor).
C[C@@H]1NC(=O)[C@H](CC(N)=O)NC(=O)[C@H](Cc2ccccc2)NC(=O)[C@H](Cc2cccc3ccccc23)NC(=O)[C@H](CCCNC(=N)N)NC(=O)[C@@H]2CCCN2C(=O)[C@H]2CCCN2C(=O)[C@H](Cc2ccccc2)NC1=O has an EC50 of over 100 µM (Melanocortin receptor 5; reporter gene; agonist).
O=C1c2c(O)cc(O)cc2O[C@H](c2cc(O)c(O)c(O)c2)[C@H]1O has an IC50 of 4.58 µM (rep main protease; enzyme activity; inhibitor).
With [Hg+2] the Ki was 0.5 µM (rep main protease; enzyme activity; inhibitor).
With CN1CCC(C(c2ccccc2)c2ccccc2)CC1 the Ki was 0.0251 µM (Histamine H1 receptor (HRH1, Homo sapiens, UniProt P35367); cell-free assay; radioligand).
With COc1ccc(-c2nsc(NC(=O)[C@@H]3C[C@H]3C)c2C)cc1 the IC50 was 0.0089 µM (Metabotropic glutamate receptor 1 (GRM1, Homo sapiens, UniProt Q13255); calcium signal; antagonist).
The Kd of CN[C@]1(c2ccccc2Cl)CCCCC1=O is reported as 42 µM (Ferritin light chain (FTL, Equus caballus, UniProt P02791); cell-free assay; fluorescence).
